Measured values: ChEMBL document CHEMBL2176865, “Discovery of diarylhydantoins as new selective androgen receptor modulators” (J Med Chem, 2012)

Legend:
Rattus norvegicus [1] = assay: Androgenic activity in ORX rat model assessed as ventral prostate weight at 30 mg/kg, po administered 4 days relative to sham-treated control; format: functional, Prostate gland
Summary of the method: (§1)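 Young (immature) rats castrated, left untreated one week, then dosed daily for four days (test agents orally; testosterone propionate subcutaneously). Untreated ORX and sham-operated rats as controls. Levator ani (anabolic) and ventral prostate (androgenic) weights normalised to body weight; activity % = (W/BW treated − W/BW ORX)/(W/BW sham − W/BW ORX) × 100; A50 = dose giving 50% activity.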

Rattus norvegicus [2] = assay: Anabolic activity in ORX rat model assessed as levator ani muscle weight at 30 mg/kg, po administered 4 days relative to sham-treated control; format: functional; summary of the method: as §1
Rattus norvegicus [3] = assay: Androgenic activity in sc dosed ORX rat model assessed as maximum effect on ventral prostate weight administered 4 days relative to sham-treated control; format: functional, Prostate gland; summary of the method: as §1
Rattus norvegicus [4] = assay: Anabolic activity in sc dosed ORX rat model assessed as maximum effect on levator ani muscle weight administered 4 days relative to sham-treated control; format: functional; summary of the method: as §1
Rattus norvegicus [5] = assay: Androgenic activity in sc dosed ORX rat model assessed as dose required to induce 50% effect on ventral prostate weight administered 4 days; format: functional, Prostate gland; summary of the method: as §1
Rattus norvegicus [6] = assay: Anabolic activity in sc dosed ORX rat model assessed as dose required to induce 50% effect on levator ani muscle weight administered 4 days; format: functional; summary of the method: as §1
Rattus norvegicus [7] = assay: Androgenic activity in ORX rat model assessed as ventral prostate weight at 1 mg/kg, sc administered 4 days relative to sham-treated control; format: functional, Prostate gland; details: route subcutaneous; summary of the method: as §1
Rattus norvegicus [8] = assay: Anabolic activity in ORX rat model assessed as levator ani muscle weight at 1 mg/kg, sc administered 4 days relative to sham-treated control; format: functional; details: route subcutaneous; summary of the method: as §1

Row | SMILES | Activity (Rattus norvegicus [1]) [%] | Activity (Rattus norvegicus [2]) [%] | further results
1 | C#CCN1C(=O)N(c2ccc(C#N)c(C(F)(F)F)c2)C(=O)C1(C)c1ccc(O)cc1 (racemic) | 19 | 95 | 
2 | CN1C(=O)N(c2ccc(Cl)c(Cl)c2)C(=O)C1(C)c1ccc(O)cc1 (racemic) | 0 | 12 | 
3 | CN1C(=O)N(c2ccc(C#N)c(C(F)(F)F)c2)C(=O)C1(C)c1ccc(O)cc1 (racemic) | 14 | 84 | 
4 | COc1cc(N2C(=O)N(C)C(C)(c3ccc(O)cc3)C2=O)ccc1C#N (racemic) | 51 | 96 | 
5 | Cc1c(N2C(=O)N(C)C(C)(c3ccc(O)cc3)C2=O)ccc(C#N)c1Cl (racemic) | 12 | 82 | 
6 | CCC(=O)O[C@H]1CC[C@H]2[C@@H]3CCC4=CC(=O)CC[C@]4(C)[C@H]3CC[C@]12C [TESTOSTERONE PROPIONATE] |  |  | Activity (Rattus norvegicus [3]): 130%; Activity (Rattus norvegicus [4]): 130%; Activity (Rattus norvegicus [5]): 0.2 mg/kg; Activity (Rattus norvegicus [6]): 0.3 mg/kg; Activity (Rattus norvegicus [7]): 73%; Activity (Rattus norvegicus [8]): 99%
